For test [1], the system named is Rattus norvegicus. The test is described as follows: Antiallergic activity was evaluated by passive cutaneous anaphylaxis test after intra venous administration; insoluble. Format: functional, organism-based. In outline:
(§1)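 Adult female Sprague-Dawley rats (200 g, five per group) sensitized intradermally at two sites with rat reaginic anti-ovalbumin serum; after 48 h, challenged with chicken ovalbumin 20 mg/kg plus Evans blue 40 mg/kg. Compound iv at 32, 3.2, 0.32 µmol/kg at challenge. Dermal bluing area measured 30 min later; ≥3 doses, ID50 from dose-response regression; Student's t test.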

Test [2] deals with Rattus norvegicus. The test is described as follows: Antiallergic activity by passive cutaneous anaphylaxis test after intravenous administration. In kind it is functional. The following applies: read-out: ID50 (the source's name). In short, it runs like this: as §1
The subject of test [3] is Rattus norvegicus. In words: Inhibition of histamine release by 50% in rats after intra peritoneal administration. Format: functional. In outline: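 Male Sprague-Dawley rats (~250 g, six per group) passively sensitized ip with anti-ovalbumin reaginic serum, challenged 4 h later with ip ovalbumin 1 mg/rat; compound ip 30 s before antigen, ≥3 doses. Peritoneal fluid taken 3 min post-challenge, centrifuged at 150 g; histamine in supernatant measured fluorometrically (autoanalyzer). ID50 from dose-response regression curve; Student's t test.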

For test [4], the system named is Rattus norvegicus. In words: Inhibition of Evans blue extravasation by 50% in rats after intra peritoneal administration. In kind it is functional. In short, it runs like this:
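Male Sprague-Dawley rats (~250 g, six per group) sensitized ip with 1 mL anti-ovalbumin reaginic serum; 4 h later Evans blue iv, then ovalbumin 1 mg/rat ip in Tris buffer. Compound ip 30 s before challenge, ≥3 doses. Peritoneal fluid collected at 3 min; extravasated dye read at 615 nm. ID50 from dose-response regression; Student's t test.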

In ChEMBL document CHEMBL1122608, “Nitrogen bridgehead compounds. 44. New antiallergic 4H-pyrido[1,2-a]pyrimidin-4-ones. 4” (1984) one finds ID50 and ED50 data, which are given here for 47 compounds.

With `CCOC(=O)C1=CNC2=C(/C=N/c3ccccc3)CCC(C)N2C1=O` (centres undefined), in the test with Rattus norvegicus [1], the ID50 result was “Insoluble”.
As to `CC1CCC(/C=N/c2cccc(Cl)c2)=C2NC=C(C(=O)O)C(=O)N21` (centres undefined), the ID50 result in the test with Rattus norvegicus [1] is listed as “Insoluble”.
As for `CC1CCC(/C=N/c2ccc(Cl)cc2)=C2NC=C(C(=O)O)C(=O)N21` (centres undefined), the ID50 result with Rattus norvegicus [1] is recorded as “Insoluble”.
`CC1CCC(/C=N/c2ccc(O)cc2)=C2NC=C(C(=O)O)C(=O)N21` (centres undefined): the ED50 with Rattus norvegicus [2] worked out at 1.2 µmol/kg.
The same measure, in the same setting: for `C[C@H]1CC/C(=N\Nc2ccccc2)c2ncc(/C=C/C(=O)O)c(=O)n21` the value was 0.15 µmol/kg.
For the compound `CC1CCN2C(=O)C(C(=O)O)=CNC2=C1/C=N/c1ccccc1` (centres undefined), the ID50 result in the test on Rattus norvegicus [1] was “Insoluble”.
For `O=C(O)C1=CNC2=C(/C=N/c3ccccc3)CCN2C1=O`, the ED50 in the test with Rattus norvegicus [2] amounted to 15.4 µmol/kg.
For the compound `CC1CCC(=NNc2ccccc2)c2ncc(C(=O)O)c(=O)n21` (centres undefined), in the test on Rattus norvegicus [2], the ED50 worked out at 0.6 µmol/kg.
Still for that read-out and setting: for `C[C@@H]1CC/C(=N\Nc2ccccc2)c2ncc(/C=C/C(=O)O)c(=O)n21` the value was above 100 µmol/kg.
Turning to `CC1CCC(/C=N/c2ccc3ccccc3c2)=C2NC=C(C(=O)O)C(=O)N21` (centres undefined), the ID50 entry in the test with Rattus norvegicus [1] is recorded as “Insoluble”.
`CCOC(=O)C1=CNC2=C(/C=N/c3ccc(C(=O)O)cc3)CCC(C)N2C1=O` (centres undefined): in the test on Rattus norvegicus [2], the ED50 came out at 67.1 µmol/kg.
Take `CC(=O)c1ccc(/N=C/C2=C3NC=C(C(=O)O)C(=O)N3C(C)CC2)cc1` (centres undefined): the ED50 in the test with Rattus norvegicus [2] was found to be 0.75 µmol/kg.
The same measure, in the same setting: for `Cc1ccc(/N=C/C2=C3NC=C(C(=O)O)C(=O)N3C(C)CC2)cc1` (centres undefined) the value was 3.6 µmol/kg.
Take `CC1CC(/C=N/c2ccccc2C(=O)O)=C2NC=C(C(=O)O)C(=O)N2C1` (centres undefined): the ED50 in the test with Rattus norvegicus [2] amounted to 48.1 µmol/kg.
Same read-out and setting: for `C[C@@H]1CC/C(=N\Nc2ccccc2)c2ncc(C(=O)O)c(=O)n21` the value was 54.8 µmol/kg.
For the compound `C[C@H]1CC/C(=N\Nc2ccccc2)c2ncc(C(=O)O)c(=O)n21`, the ID50 with Rattus norvegicus [3] worked out at 1 nmol/kg; in the test with Rattus norvegicus [4], 5 nmol/kg. Also, in the test on Rattus norvegicus [2], the ED50 was found to be 0.3 µmol/kg.
For `O=C(O)C1=CNC2=C(/C=N/c3ccccc3C(=O)O)CCCCN2C1=O`, the ED50 in the test on Rattus norvegicus [2] turned out to be 68.7 µmol/kg.
For `CC1CCC(/C=N/c2ccc(C(=O)O)cc2)=C2NC=CC(=O)N21` (centres undefined), in the test on Rattus norvegicus [2], the ED50 was above 100 µmol/kg.
With `CCOc1cccc(/N=C/C2=C3NC=C(C(=O)O)C(=O)N3C(C)CC2)c1` (centres undefined), in the test on Rattus norvegicus [1], the ID50 entry is on record as “Insoluble”.
For the compound `Cc1cccc(/N=C/C2=C3NC=C(C(=O)O)C(=O)N3C(C)CC2)c1` (centres undefined), the ID50 with Rattus norvegicus [3] was determined as 2 nmol/kg; in the test on Rattus norvegicus [4], 130 nmol/kg. In the test with Rattus norvegicus [2], the ED50 amounted to 0.8 µmol/kg.
As to `CCOc1ccc(/N=C/C2=C3NC=C(C(=O)O)C(=O)N3C(C)CC2)cc1` (centres undefined), in the test with Rattus norvegicus [2], the ED50 worked out at 8.96 µmol/kg.
In the case of `O=C([O-])c1cc(=O)c2c(OCC(O)COc3cccc4oc(C(=O)[O-])cc(=O)c34)cccc2o1.[Na+].[Na+]` [CROMOLYN SODIUM], the ID50 was found to be 16 nmol/kg with Rattus norvegicus [3] and 55 nmol/kg in the test with Rattus norvegicus [4]. Besides, the ED50 in the test on Rattus norvegicus [2] stood at 1 µmol/kg.
In the case of `CC1CCC(/C=N/c2ccc([N+](=O)[O-])cc2)=C2NC=C(C(=O)O)C(=O)N21` (centres undefined), the ID50 entry in the test on Rattus norvegicus [1] is “Insoluble”.
With `Cc1nc2n(c(=O)c1/C=C/C(=O)O)C(C)CC/C2=N\Nc1ccccc1` (centres undefined), the ED50 in the test with Rattus norvegicus [2] is 0.29 µmol/kg.
`CCOC(=O)C1=CNC2=C(/C=N/c3ccccc3C(=O)O)CCC(C)N2C1=O` (centres undefined): the ED50 in the test on Rattus norvegicus [2] amounted to 24.8 µmol/kg.
On to `CC1CCC(/C=N/c2ccc(CC(=O)O)cc2)=C2NC=C(C(=O)O)C(=O)N21` (centres undefined), for which the ID50 amounted to 110 nmol/kg in the test with Rattus norvegicus [3] and 280 nmol/kg with Rattus norvegicus [4]. The ED50 with Rattus norvegicus [2] was found to be 5.8 µmol/kg.
Turning to `CC1CCC(/C=N/c2ccccc2)=C2NC(c3ccccc3)=C(/C=C/C(=O)O)C(=O)N21` (centres undefined), the ID50 entry in the test on Rattus norvegicus [1] is reported as “Insoluble”.
As to `CC1CCC(/C=N/c2ccccc2O)=C2NC=C(C(=O)O)C(=O)N21` (centres undefined), the ED50 in the test on Rattus norvegicus [2] was 4.11 µmol/kg.
Consider `Cc1cccc(/N=C/C2=C3NC=C(C(=O)O)C(=O)N3[C@H](C)CC2)c1`, for which the ED50 in the test on Rattus norvegicus [2] amounted to 66.9 µmol/kg.
Turning to `CC1CCC(/C=N/c2ccc(F)cc2)=C2NC=C(C(=O)O)C(=O)N21` (centres undefined), the ED50 in the test with Rattus norvegicus [2] was determined as 10.6 µmol/kg.
On the same count and under the same terms, for `CCOC(=O)C1=CNC2=C(/C=N/c3cccc(C(=O)O)c3)CCC(C)N2C1=O` (centres undefined) the value was 100 µmol/kg.
Consider `CC1CCC(/C=N/c2ccccc2)=C2NC=C(C(=O)O)C(=O)N21` (centres undefined), for which the ID50 entry with Rattus norvegicus [1] is on record as “Insoluble”.
With `CC1CCC(/C=N/c2cccnc2)=C2NC=C(C(=O)O)C(=O)N21` (centres undefined), the ID50 in the test on Rattus norvegicus [3] was found to be 100 nmol/kg; with Rattus norvegicus [4] it was 360 nmol/kg. For the same compound, the ED50 in the test with Rattus norvegicus [2] came to 2.4 µmol/kg.
Turning to `CC1CC(/C=N/c2ccccc2)=C2NC=C(C(=O)O)C(=O)N21` (centres undefined), the ED50 in the test with Rattus norvegicus [2] amounted to 20.2 µmol/kg.
For the compound `CC1CCC(/C=N/c2cccc(Br)c2)=C2NC=C(C(=O)O)C(=O)N21` (centres undefined), in the test with Rattus norvegicus [1], the ID50 entry was “Insoluble”.
Regarding `CC1CCC(/C=N/c2ccc(C(F)(F)F)cc2)=C2NC=C(C(=O)O)C(=O)N21` (centres undefined), the ED50 in the test on Rattus norvegicus [2] was above 100 µmol/kg.
For `O=C(O)c1cnc2n(c1=O)CCCC/C2=N\Nc1ccccc1`, in the test with Rattus norvegicus [2], the ED50 was 14.4 µmol/kg.
Regarding `COc1ccc(/N=C/C2=C3NC=C(C(=O)O)C(=O)N3C(C)CC2)cc1` (centres undefined), the ID50 entry with Rattus norvegicus [1] is listed as “Insoluble”.
As to `CC1CCC(/C=N/c2ccccc2C(=O)O)=C2NC=C(C(=O)O)C(=O)N21` (centres undefined), the ID50 worked out at 10 nmol/kg in the test on Rattus norvegicus [3] and 140 nmol/kg in the test on Rattus norvegicus [4]. In addition, in the test on Rattus norvegicus [2], the ED50 turned out to be 1.11 µmol/kg.
`CC1CC/C(=N\Nc2ccccc2)c2ncc(/C=C/C(=O)O)c(=O)n21` (centres undefined): the ED50 in the test on Rattus norvegicus [2] amounted to 0.27 µmol/kg.
Take `CC1CCC(/C=N/c2ccccc2F)=C2NC=C(C(=O)O)C(=O)N21` (centres undefined): the ED50 with Rattus norvegicus [2] was found to be 14.5 µmol/kg.
`CC1CCC(/C=N/c2cccc(C(=O)O)c2)=C2NC=CC(=O)N21` (centres undefined): in the test with Rattus norvegicus [2], the ED50 was above 100 µmol/kg.
With `O=C(O)C1=CNC2=C(/C=N/c3ccccc3C(=O)O)CCCN2C1=O`, the ED50 with Rattus norvegicus [2] worked out at 22.9 µmol/kg.
On the same count and under the same terms, for `CC1CCCc2ncc(C(=O)O)c(=O)n21` (centres undefined) the value was 240 µmol/kg.
`Cc1cccc(/N=C/C2=C3NC=C(C(=O)O)C(=O)N3[C@@H](C)CC2)c1`: in the test on Rattus norvegicus [2], the ED50 was 0.02 µmol/kg.
Turning to `CC1CCC(/C=N/c2ccc(Br)cc2)=C2NC=C(C(=O)O)C(=O)N21` (centres undefined), the ID50 entry with Rattus norvegicus [1] is given as “Insoluble”.
On to `CC1CCN2C(=O)C(C(=O)O)=CNC2=C1/C=N/c1ccccc1C(=O)O` (centres undefined), for which the ED50 in the test on Rattus norvegicus [2] stood at 100 µmol/kg.
